{
  "source": "ChEMBL document CHEMBL3784931",
  "about": "“Synthesis and evaluation of novel angiotensin II receptor 1 antagonists as anti-hypertension drugs” (Bioorg Med Chem, 2016)",
  "key": {"[1]": {"experiment": "Elimination rate constant in Wistar rat liver at 10 mg/kg, po after 0.5 to 72 hrs by HPLC analysis", "type": "ADME, organism-based", "outline": "(§1)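 Wistar rats were dosed orally and killed by abdominal aorta transection at 0.5, 1, 2, 4, 6, 8, 12, 24, 48 and 72 h. Organs were excised at once, minced and homogenized at 4 °C in normal saline to a 25% (w/v) homogenate. After spinning at 3000 × g, 4 °C, 10 min, supernatants were analysed by HPLC. Values are mean ± SEM, n = 5 per point.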"}, "[2]": {"experiment": "Cmax in Wistar rat plasma at 10 mg/kg, po after 0.5 to 72 hrs by HPLC analysis", "type": "ADME, organism-based", "design": "dose 10 mg/kg, route oral", "outline": "(§2)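 Wistar rats got an oral dose. Venous blood (0.5 mL) was taken predose and at 0.5, 1, 2, 4, 6, 8, 12, 24, 48 and 72 h, and plasma was spun 4000 × g, 4 °C, 10 min. Samples with internal standard were acetonitrile-precipitated, filtered and run on C18 reverse-phase HPLC with UV detection. Calibration used weighted regression of peak height ratio.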"}, "[3]": {"molecular_target": "T1, Type-1 angiotensin II receptor A (Rattus norvegicus, UniProt P25095)", "T1 sequence (P25095 whole entry)": "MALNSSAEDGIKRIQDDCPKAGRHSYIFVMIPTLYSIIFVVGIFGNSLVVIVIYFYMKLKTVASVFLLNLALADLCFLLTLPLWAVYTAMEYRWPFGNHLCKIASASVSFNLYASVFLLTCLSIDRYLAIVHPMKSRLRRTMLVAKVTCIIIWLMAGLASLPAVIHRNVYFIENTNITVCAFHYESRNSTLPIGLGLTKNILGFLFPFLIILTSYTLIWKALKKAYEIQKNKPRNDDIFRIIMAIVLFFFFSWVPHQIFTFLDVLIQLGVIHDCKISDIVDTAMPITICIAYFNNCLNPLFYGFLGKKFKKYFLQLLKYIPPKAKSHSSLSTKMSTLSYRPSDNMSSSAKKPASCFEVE", "experiment": "Displacement of [125I]-Ang II from Angiotensin 2 type-1A receptor in rat vascular smooth muscle cells after 150 mins by gamma counting method", "outline": "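Rat vascular smooth muscle cells (passages 3–6) were seeded at 10⁶ cells/well and grown at 37 °C in 5% CO₂. Nonspecific binding was taken with 1 µM Ang II. Cells were washed three times, lysed 10 min in 0.1 M NaOH, and bound radioactivity was gamma counted.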"}, "[4]": {"experiment": "Tmax in Wistar rat brain at 10 mg/kg, po after 0.5 to 72 hrs by HPLC analysis", "type": "ADME, organism-based", "outline": "as §1"}, "Mus musculus [5]": {"system": "Mus musculus", "experiment": "Acute toxicity in ICR mouse assessed as pathological changes in organs and tissues at 1200 to 6742.38, ig administered daily for 2 weeks measured on 15th day", "type": "organism-based", "conditions": "in vivo, po, 336 h", "outline": "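ICR mice of both sexes (20 ± 2 g) dosed intragastrically at 1200–6742.38 mg/kg and observed for two weeks. Surviving mice then dissected and examined with the naked eye.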"}, "[6]": {"experiment": "Terminal half life in Wistar rat lung at 10 mg/kg, po after 0.5 to 72 hrs by HPLC analysis", "type": "ADME, organism-based", "conditions": "read-out: beta t1/2 (converted)", "outline": "as §1"}, "[7]": {"experiment": "Terminal half life in Wistar rat brain at 10 mg/kg, po after 0.5 to 72 hrs by HPLC analysis", "type": "ADME, organism-based", "conditions": "read-out: beta t1/2 (converted)", "outline": "as §1"}, "Rattus norvegicus [8]": {"system": "Rattus norvegicus", "experiment": "Antihypertensive activity in spontaneous hypertensive rat model assessed as mean blood pressure at 15 mg/kg, po administered for 2 hrs", "type": "functional", "outline": "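Male SHRs were randomized, n = 6 per group. Compound was suspended in DMSO/oleic acid (1:4) and given by oral gavage; vehicle controls got the same volume of solvent. SBP and DBP were recorded in conscious animals by noninvasive tail-artery manometry. MBP = (SBP − DBP)/3 + DBP. Data are mean ± SEM, with p < 0.05 taken as significant.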"}, "Rattus norvegicus [9]": {"system": "Rattus norvegicus", "experiment": "Effect on heart rate in spontaneous hypertensive rat model at 10 and 15 mg/kg, po", "type": "ADME, organism-based", "conditions": "in vivo"}, "[10]": {"experiment": "Terminal half life in Wistar rat spleen at 10 mg/kg, po after 0.5 to 72 hrs by HPLC analysis", "type": "ADME, organism-based", "conditions": "read-out: beta t1/2 (converted)", "outline": "as §1"}, "Mus musculus [11]": {"system": "Mus musculus", "experiment": "Acute toxicity in ICR mouse assessed as hyperthyroidism at 1600 to 6742.38 mg/kg, ig administered daily for 2 weeks measured 5 hrs post last dose", "type": "organism-based", "conditions": "in vivo, po", "outline": "(§3)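 ICR mice, sixty in total, half male and half female, 20 ± 2 g. Intragastric dosing at 1200, 1600, 2133.3, 2844.40, 5056.79 or 6742.38 mg/kg. Animals watched daily over two weeks for survival and physiological abnormalities or untoward reactions. Percent mortality recorded per dose group.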"}, "[12]": {"experiment": "Cmax in Wistar rat stomach at 10 mg/kg, po after 0.5 to 72 hrs by HPLC analysis", "type": "ADME, organism-based", "design": "dose 10 mg/kg, route oral", "outline": "as §1"}, "[13]": {"experiment": "Cmax in Wistar rat kidney at 10 mg/kg, po after 0.5 to 72 hrs by HPLC analysis", "type": "ADME, organism-based", "design": "dose 10 mg/kg, route oral", "outline": "as §1"}, "[14]": {"experiment": "Acute toxicity in ICR mouse assessed as mortality at 1600 mg/kg, ig administered daily for 2 weeks measured during compound dosing", "type": "organism-based", "conditions": "in vivo, po", "outline": "as §3"}, "Mus musculus [15]": {"system": "Mus musculus", "experiment": "Acute toxicity in ICR mouse assessed as obvious untoward reaction at 1200 to 6742.38, ig administered daily for 2 weeks during compound dosing", "type": "organism-based", "conditions": "in vivo, po, 336 h", "outline": "as §3"}, "[16]": {"experiment": "Terminal half life in Wistar rat kidney at 10 mg/kg, po after 0.5 to 72 hrs by HPLC analysis", "type": "ADME, organism-based", "conditions": "read-out: beta t1/2 (converted)", "outline": "as §1"}, "[17]": {"experiment": "Tmax in Wistar rat stomach at 10 mg/kg, po after 0.5 to 72 hrs by HPLC analysis", "type": "ADME, organism-based", "outline": "as §1"}, "Brain": {"system": "Brain", "experiment": "AUC (0 to 72 hrs) in Wistar rat brain at 10 mg/kg, po by HPLC analysis", "type": "ADME, organism-based", "design": "dose 10 mg/kg, time < 72 hr, route oral", "conditions": "in vivo", "outline": "as §1"}, "[18]": {"experiment": "Acute toxicity in ICR mouse assessed as mortality at 2133.30 mg/kg, ig administered daily for 2 weeks measured during compound dosing", "type": "organism-based", "conditions": "in vivo, po, 2133.3 mg/kg", "outline": "as §3"}, "Spleen": {"system": "Spleen", "experiment": "AUC (0 to 72 hrs) in Wistar rat spleen at 10 mg/kg, po by HPLC analysis", "type": "ADME, organism-based", "design": "time < 72 hr, dose 10 mg/kg, route oral", "conditions": "in vivo", "outline": "as §1"}, "[19]": {"experiment": "Tmax in Wistar rat kidney at 10 mg/kg, po after 0.5 to 72 hrs by HPLC analysis", "type": "ADME, organism-based", "outline": "as §1"}, "Stomach": {"system": "Stomach", "experiment": "AUC (0 to 72 hrs) in Wistar rat stomach at 10 mg/kg, po by HPLC analysis", "type": "ADME, organism-based", "design": "time < 72 hr, dose 10 mg/kg, route oral", "conditions": "in vivo", "outline": "as §1"}, "[20]": {"experiment": "Cmax in Wistar rat brain at 10 mg/kg, po after 0.5 to 72 hrs by HPLC analysis", "type": "ADME, organism-based", "design": "dose 10 mg/kg, route oral", "outline": "as §1"}, "[21]": {"experiment": "Acute toxicity in ICR mouse assessed as mortality administered intragastrically daily for 2 weeks measured during compound dosing", "type": "organism-based", "conditions": "in vivo, po", "outline": "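Sixty normal ICR mice (half male, half female, 20 ± 2 g) given intragastric doses of 1200, 1600, 2133.3, 2844.40, 5056.79 and 6742.38 mg/kg. Survival checked daily for two weeks.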"}, "[22]": {"experiment": "Elimination rate constant in Wistar rat brain at 10 mg/kg, po after 0.5 to 72 hrs by HPLC analysis", "type": "ADME, organism-based", "outline": "as §1"}, "Lung": {"system": "Lung", "experiment": "AUC (0 to 72 hrs) in Wistar rat lung at 10 mg/kg, po by HPLC analysis", "type": "ADME, organism-based", "design": "dose 10 mg/kg, time < 72 hr, route oral", "conditions": "in vivo", "outline": "as §1"}, "[23]": {"experiment": "Acute toxicity in ICR mouse assessed as mortality at 5056.79 mg/kg, ig administered daily for 2 weeks measured during compound dosing", "type": "organism-based", "conditions": "in vivo, po", "outline": "as §3"}, "Mus musculus [24]": {"system": "Mus musculus", "experiment": "Acute toxicity in ICR mouse assessed as mortality at 1200 to 6742.38 mg/kg, ig administered daily for 2 weeks during compound dosing", "type": "organism-based", "conditions": "in vivo, po, 336 h", "outline": "as §3"}, "[25]": {"experiment": "Elimination rate constant in Wistar rat spleen at 10 mg/kg, po after 0.5 to 72 hrs by HPLC analysis", "type": "ADME, organism-based", "outline": "as §1"}, "[26]": {"experiment": "AUC (0 to 72 hrs) in Wistar rat plasma at 10 mg/kg, po by HPLC analysis", "type": "ADME, organism-based", "design": "dose 10 mg/kg, time < 72 hr, route oral", "outline": "as §2"}},
  "data": [
    {"smiles": "CCCCc1nc(Cl)c(C(=O)O)n1Cc1ccc(-c2ccccc2-c2noc(=O)[nH]2)cc1", "values": [
      {"measurement": "k el", "setting": "[1]", "result": "1.94e-05", "unit": "s⁻¹"},
      {"measurement": "Cmax", "setting": "[2]", "result": 10.3, "unit": "ng/mL"},
      {"measurement": "IC50", "setting": "[3]", "result": 3.16, "unit": "nM"},
      {"measurement": "Ki", "setting": "[3]", "result": 2.29, "unit": "nM"},
      {"measurement": "Tmax", "setting": "[4]", "result": 2, "unit": "h"},
      {"measurement": "Activity", "setting": "Mus musculus [5]", "result": "Non-toxic"},
      {"measurement": "half-life", "setting": "[6]", "result": 12.4, "unit": "h"},
      {"measurement": "half-life", "setting": "[7]", "result": 16.9, "unit": "h"},
      {"measurement": "Activity", "setting": "Rattus norvegicus [8]", "result": 62, "unit": "mmHg"},
      {"measurement": "Activity", "setting": "Rattus norvegicus [9]", "result": "Non-toxic"},
      {"measurement": "half-life", "setting": "[10]", "result": 8.74, "unit": "h"},
      {"measurement": "Activity", "setting": "Mus musculus [11]", "result": "Toxic"},
      {"measurement": "Cmax", "setting": "[12]", "result": 8.91, "unit": "ng/g"},
      {"measurement": "Cmax", "setting": "[13]", "result": 10.5, "unit": "ng/g"},
      {"measurement": "mortality at 336 h", "setting": "[14]", "result": 10, "unit": "%"},
      {"measurement": "Activity", "setting": "Mus musculus [15]", "result": "Non-toxic"},
      {"measurement": "half-life", "setting": "[16]", "result": 15.6, "unit": "h"},
      {"measurement": "Tmax", "setting": "[17]", "result": 0.5, "unit": "h"},
      {"measurement": "AUC", "setting": "Brain", "result": 123.07, "unit": "ng·h/g"},
      {"measurement": "mortality at 336 h", "setting": "[18]", "result": 20, "unit": "%"},
      {"measurement": "AUC", "setting": "Spleen", "result": 275.21, "unit": "ng·h/g"},
      {"measurement": "Tmax", "setting": "[19]", "result": 0.5, "unit": "h"},
      {"measurement": "AUC", "setting": "Stomach", "result": 221.03, "unit": "ng·h/g"},
      {"measurement": "Cmax", "setting": "[20]", "result": 5.8, "unit": "ng/g"},
      {"measurement": "LD50 at 336 h", "setting": "[21]", "result": 2970, "unit": "mg/kg"},
      {"measurement": "k el", "setting": "[22]", "result": "1.14e-05", "unit": "s⁻¹"},
      {"measurement": "AUC", "setting": "Lung", "result": 213.96, "unit": "ng·h/g"},
      {"measurement": "mortality at 336 h", "setting": "[23]", "result": 90, "unit": "%"},
      {"measurement": "Activity", "setting": "Mus musculus [24]", "result": "Toxic"},
      {"measurement": "k el", "setting": "[25]", "result": "2.19e-05", "unit": "s⁻¹"},
      {"measurement": "AUC(0-t) at 72 h", "setting": "[26]", "result": 296, "unit": "ng·h/mL"}
    ]}
  ]
}
